Measured values as given in ChEMBL document CHEMBL1134512, “Bicyclic analogues of D-myo-inositol 1,4,5-trisphosphate related to adenophostin A: synthesis and biological activity” (J Med Chem, 2001).

Columns and labels:
[1] = Ratio to Ins(1,4,5)P3 was measured(ratio greater than 1 denotes greater affinity and less than -1 denotes lesser affinity)
[2] = Hill coefficient, measured using equilibrium competition binding with [3H]Inositol(1,4,5)P3
[3] = Ratio to Ins(1,4,5)P3, for the effect on [Ca2+] release from the intracellular stores of permealized hepatocytes (ratio greater than 1 denotes greater potency and less than -1 denotes lesser potency); format: functional, Hepatocyte
Rattus norvegicus [4] = species on record: Rattus norvegicus; test: Fraction of total [Ca2+] stores released by a maximal concentration of the compound; format: functional
Method in brief: (§1)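 Permeabilized rat hepatocytes loaded with 45Ca2+ to steady state (5 min, 37 °C) in cytosol-like medium pH 7.0 with ATP 1.5 mM, creatine phosphate 5 mM, creatine phosphokinase 5 units/mL, FCCP 10 µM. Thapsigargin (1.25 µM) added, agonist 30 s later, store Ca2+ measured by rapid filtration after 60 s. Four-parameter logistic fit gives EC50, Hill slope, maximal release; three experiments.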

[5] = Binding affinity towards rat liver membrane, measured using equilibrium competition binding with [3H]Inositol(1,4,5)P3
Rattus norvegicus [6] = species on record: Rattus norvegicus; test: […] on [Ca2+] release from the intracellular stores of permealized hepatocytes; format: functional; conditions: Hepatocyte; method in brief: as §1
Hepatocyte = test: Hill coefficient for the effect on [Ca2+] release from the intracellular stores of permealized hepatocytes; format: cell-based; method in brief: as §1

Row | Ratio [1] | Hill coefficient [2] | Kd [5] | Compound | Ratio [3] | Max response (Rattus norvegicus [4]) | EC50 (Rattus norvegicus [6]) | Hill coefficient (Hepatocyte)
1 | -14 | 1.12 | 62 nM | O=P(O)(O)O[C@H]1CO[C@@H]2[C@H](O)[C@@H](OP(=O)(O)O)[C@H](OP(=O)(O)O)[C@@H](O)[C@@H]2OC1 | -14 | 59% | 1230 nM | 2.9
2 | -21 | 1.01 | 98 nM | O=P(O)(O)O[C@@H]1CO[C@@H]2[C@H](O)[C@@H](OP(=O)(O)O)[C@H](OP(=O)(O)O)[C@@H](O)[C@@H]2OC1 | -18 | 59% | 1650 nM | 2.61
3 | 8.3 | 1.17 | 0.55 nM | Nc1ncnc2c1ncn2[C@@H]1O[C@H](CO)[C@@H](O[C@H]2O[C@H](CO)[C@@H](OP(=O)(O)O)[C@H](OP(=O)(O)O)[C@H]2O)[C@H]1OP(=O)(O)O [ADENOPHOSTIN A] | 9.8 | 49% | 9.2 nM | 2.99
4 | 1 | 1.16 | 4.56 nM | O=P(O)(O)O[C@@H]1[C@H](O)[C@H](O)[C@@H](OP(=O)(O)O)[C@H](OP(=O)(O)O)[C@H]1O [INS(1,4,5)P3] | 1 | 59% | 90 nM | 1.48
